Data from ChEMBL document CHEMBL3352812, “Shogaol-huprine hybrids: dual antioxidant and anticholinesterase agents with β-amyloid and tau anti-aggregating properties” (Bioorg Med Chem, 2014).

Assays:
[1] = Antioxidant activity assessed as total polyphenolics measured as gallic acid equivalent after 30 mins by Folin-Ciocalteu assay; format: physicochemical; conditions: 0.5 h
[2] = molecular target: Microtubule-associated protein tau (Homo sapiens) (UniProt P10636); assay: Inhibition of aggregation of TAU (unknown origin) expressed in Escherichia coli BL21 (DE3) at 10 uM after 24 hrs by thioflavin S fluorescence assay
In short: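 E. coli BL21(DE3) with pTARA (T7 RNA polymerase under pBAD) transformed with pRKT42 encoding four-repeat tau; overnight culture at 37 °C in M9 with 0.5% glucose, ampicillin 50 µg/mL, chloramphenicol 12.5 µg/mL. Th-S fluorescence at 455 nm (ex 375 nm) normalised to OD600, with induced untreated cells as 100%; mean ± SEM of four experiments.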

[3] = molecular target: Amyloid-beta precursor protein (Homo sapiens) (UniProt P05067); assay: Inhibition of aggregation of amyloid beta (1 to 42) (unknown origin) expressed in Escherichia coli BL21 (DE3) at 10 uM after 24 hrs by thioflavin S fluorescence assay
In short: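 E. coli BL21(DE3) carrying Aβ42 plasmid grown overnight at 37 °C in LB with kanamycin 50 µg/mL; diluted into LB with kanamycin, 1 mM IPTG, compound in DMSO and Th-S, grown 24 h at 37 °C, 1400 rpm; DMSO-only negative control. Th-S emission 455 nm (ex 375 nm) normalised to OD600, induced untreated cells set as 100%; mean ± SEM of four experiments.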

[4] = Antioxidant activity assessed as ABTS free radical scavenging activity measured as trolox equivalent after 1 hr by spectrophotometry; format: physicochemical
In short: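 ABTS radical cation generated by passing 5 mM ABTS stock through MnO2 and filtering; 245 µL radical solution added to 5 µL sample or trolox, stirred 30 s, kept dark 1 h, A734 read against MeOH blanks. Trolox calibration; expressed as µmol trolox/µmol compound; triplicate analyses, mean ± SEM of three experiments.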

[5] = Antioxidant activity assessed as DPPH free radical scavenging activity measured as trolox equivalent after 30 mins by spectrophotometry; format: physicochemical; set-up: unit not given beside the values; conditions: 0.5 h
In short: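 Sample or trolox (5 µL) mixed with 250 µL methanolic DPPH (0.025 g/L), shaken, held in darkness 30 min, absorbance at 515 nm. Calibrated with trolox solutions; reported as µmol trolox/µmol compound; triplicate, mean ± SEM of three experiments.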

Cholinesterase [6] = molecular target: T1, Cholinesterase (Homo sapiens, UniProt P06276); assay: Inhibition of human serum BChE using butyrylthiocholine iodide at 10 uM preincubated for 20 mins before substrate addition by Ellman method
Acetylcholinesterase [7] = molecular target: T2, Acetylcholinesterase (Homo sapiens, UniProt P22303); assay: Inhibition of human recombinant AChE using acetylthiocholine iodide as substrate at 10 uM preincubated for 20 mins before substrate addition by Ellman method
in vitro = conditions: PAMPA
Acetylcholinesterase [8] = molecular target: T2, Acetylcholinesterase; assay: Inhibition of human recombinant AChE using acetylthiocholine iodide as substrate preincubated for 20 mins before substrate addition by Ellman method
Cholinesterase [9] = molecular target: T1, Cholinesterase; assay: Inhibition of human serum BChE using butyrylthiocholine iodide preincubated for 20 mins before substrate addition by Ellman method
In short: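 Ellman spectrophotometric assay in 0.1 M phosphate buffer. Enzymes were human recombinant AChE and human serum BChE. Inhibitor (at least 10 increasing concentrations, in duplicate) was preincubated 20 min at 37 °C. Acetylthiocholine iodide (450 µM, AChE) or butyrylthiocholine iodide (300 µM, BChE) was then added and reacted 5 min at 37 °C, with absorbance read at 414 nm. The no-inhibitor control set 100% activity. IC50 came from non-linear regression, at least 4 experiments.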

T1 sequence (P06276 whole entry): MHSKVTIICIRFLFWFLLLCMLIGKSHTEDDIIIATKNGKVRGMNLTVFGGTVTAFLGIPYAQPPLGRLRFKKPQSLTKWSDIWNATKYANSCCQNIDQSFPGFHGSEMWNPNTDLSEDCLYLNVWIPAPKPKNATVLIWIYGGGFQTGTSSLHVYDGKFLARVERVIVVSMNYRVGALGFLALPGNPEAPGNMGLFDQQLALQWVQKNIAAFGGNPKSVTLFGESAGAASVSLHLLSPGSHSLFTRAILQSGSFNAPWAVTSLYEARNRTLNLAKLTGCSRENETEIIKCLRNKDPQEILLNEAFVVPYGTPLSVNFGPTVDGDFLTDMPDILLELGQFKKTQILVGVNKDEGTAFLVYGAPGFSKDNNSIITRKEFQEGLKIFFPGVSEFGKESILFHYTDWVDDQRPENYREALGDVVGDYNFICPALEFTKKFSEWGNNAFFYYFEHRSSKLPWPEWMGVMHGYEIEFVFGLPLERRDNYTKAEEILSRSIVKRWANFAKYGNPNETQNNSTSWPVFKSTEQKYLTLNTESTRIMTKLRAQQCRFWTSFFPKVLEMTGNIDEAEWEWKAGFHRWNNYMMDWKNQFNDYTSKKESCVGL
Sequence of Amyloid-beta precursor protein (Homo sapiens) (P05067 whole entry): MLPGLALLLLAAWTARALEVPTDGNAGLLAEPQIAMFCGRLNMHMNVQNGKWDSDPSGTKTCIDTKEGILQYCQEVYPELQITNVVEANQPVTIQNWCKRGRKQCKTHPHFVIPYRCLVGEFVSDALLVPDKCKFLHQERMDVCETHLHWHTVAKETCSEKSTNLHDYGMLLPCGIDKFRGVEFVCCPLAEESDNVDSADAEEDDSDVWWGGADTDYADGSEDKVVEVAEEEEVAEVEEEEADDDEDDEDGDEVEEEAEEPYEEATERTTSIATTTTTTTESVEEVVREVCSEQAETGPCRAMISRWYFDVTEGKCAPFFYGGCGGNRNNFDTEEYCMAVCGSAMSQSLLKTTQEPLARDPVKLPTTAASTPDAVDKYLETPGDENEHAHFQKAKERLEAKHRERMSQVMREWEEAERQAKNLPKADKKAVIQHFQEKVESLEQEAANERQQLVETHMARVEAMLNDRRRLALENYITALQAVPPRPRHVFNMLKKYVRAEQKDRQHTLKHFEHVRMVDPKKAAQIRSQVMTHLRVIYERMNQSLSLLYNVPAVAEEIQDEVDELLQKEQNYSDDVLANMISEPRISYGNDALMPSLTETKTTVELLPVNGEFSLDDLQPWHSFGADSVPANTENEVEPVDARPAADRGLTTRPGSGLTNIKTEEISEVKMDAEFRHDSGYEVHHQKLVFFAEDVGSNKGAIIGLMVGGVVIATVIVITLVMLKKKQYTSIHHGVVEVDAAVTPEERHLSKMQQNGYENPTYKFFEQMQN
T2 sequence (P22303 whole entry): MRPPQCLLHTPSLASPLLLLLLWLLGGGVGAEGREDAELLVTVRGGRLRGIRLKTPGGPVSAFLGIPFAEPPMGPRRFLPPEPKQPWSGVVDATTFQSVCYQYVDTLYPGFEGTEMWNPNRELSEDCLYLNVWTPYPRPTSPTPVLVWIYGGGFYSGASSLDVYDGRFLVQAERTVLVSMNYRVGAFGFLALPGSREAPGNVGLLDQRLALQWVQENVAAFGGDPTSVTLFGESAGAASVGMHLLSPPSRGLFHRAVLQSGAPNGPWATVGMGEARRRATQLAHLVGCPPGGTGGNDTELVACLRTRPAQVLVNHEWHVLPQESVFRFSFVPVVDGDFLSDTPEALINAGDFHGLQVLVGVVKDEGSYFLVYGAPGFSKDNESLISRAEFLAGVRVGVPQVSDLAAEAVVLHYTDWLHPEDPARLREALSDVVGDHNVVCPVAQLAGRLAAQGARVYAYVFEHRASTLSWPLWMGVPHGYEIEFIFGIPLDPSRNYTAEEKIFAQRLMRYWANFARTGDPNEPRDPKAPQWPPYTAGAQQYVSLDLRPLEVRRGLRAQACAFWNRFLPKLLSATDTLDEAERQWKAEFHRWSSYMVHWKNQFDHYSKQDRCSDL
Sequence of Microtubule-associated protein tau (Homo sapiens) (P10636 whole entry): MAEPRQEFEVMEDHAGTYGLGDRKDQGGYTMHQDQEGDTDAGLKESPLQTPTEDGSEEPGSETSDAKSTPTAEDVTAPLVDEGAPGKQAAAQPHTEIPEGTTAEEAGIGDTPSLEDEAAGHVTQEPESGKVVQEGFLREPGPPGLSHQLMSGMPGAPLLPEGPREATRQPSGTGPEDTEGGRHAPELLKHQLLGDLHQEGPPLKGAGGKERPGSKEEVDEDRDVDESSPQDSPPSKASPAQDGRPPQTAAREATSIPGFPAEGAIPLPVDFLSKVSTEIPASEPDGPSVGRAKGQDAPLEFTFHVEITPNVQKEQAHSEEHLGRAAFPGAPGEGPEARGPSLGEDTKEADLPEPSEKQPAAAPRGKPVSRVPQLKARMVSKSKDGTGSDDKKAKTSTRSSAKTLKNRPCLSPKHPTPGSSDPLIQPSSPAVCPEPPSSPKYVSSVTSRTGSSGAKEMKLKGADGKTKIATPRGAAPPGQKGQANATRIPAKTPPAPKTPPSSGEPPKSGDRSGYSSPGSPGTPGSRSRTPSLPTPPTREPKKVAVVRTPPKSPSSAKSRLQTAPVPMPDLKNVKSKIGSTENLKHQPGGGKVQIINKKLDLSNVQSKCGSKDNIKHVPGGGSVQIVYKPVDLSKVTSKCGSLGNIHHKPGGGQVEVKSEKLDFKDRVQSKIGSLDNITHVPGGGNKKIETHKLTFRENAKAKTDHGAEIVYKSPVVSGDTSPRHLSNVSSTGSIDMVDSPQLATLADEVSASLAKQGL

| Structure (SMILES) | Activity [1] | inhibition [2] | inhibition [3] | Activity [4] | Activity [5] | inhibition (Cholinesterase [6]) | inhibition (Acetylcholinesterase [7]) | Papp (in vitro) | IC50 (Acetylcholinesterase [8]) | IC50 (Cholinesterase [9]) |
| --- | --- | --- | --- | --- | --- | --- | --- | --- | --- | --- |
| CC1=CC2Cc3nc4cc(Cl)ccc4c(N)c3C(C1)C2 (stereo not given) [HUPRINE Y] | 10.2 mgequiv/g | 7.6% | 8.9% | 2.6 | 1 |  |  |  |  |  |
| CCCCC/C=C/C(=O)CCc1ccc(O)c(OC)c1 [SHOGAOL] | 384 mgequiv/g | 9.2% | 10.5% | 26.2 | 12.2 | 6% | 28% | 14.7 ×10⁻⁶ cm/s |  |  |
| O=C(O)c1cc(O)c(O)c(O)c1 [GALLIC ACID] | 1033 mgequiv/g |  |  | 18.6 | 10.3 |  |  |  |  |  |
| COc1cc(CCC(=O)/C=C/CCCNc2c3c(nc4cc(Cl)ccc24)CC2CC(C)=CC3C2)ccc1O (stereo not given) | 29.8 mgequiv/g | 35.2% | 39.3% | 7.6 | 6.6 |  |  | 11.7 ×10⁻⁶ cm/s | 6.7 nM | 982 nM |
| COc1cc(CCC(=O)/C=C/c2ccc(CNc3c4c(nc5cc(Cl)ccc35)CC3CC(C)=CC4C3)cc2)cc(CN(C)C)c1O (stereo not given) | 68.8 mgequiv/g | 40.1% | 53.9% | 11.8 | 2.8 |  |  | 8.4 ×10⁻⁶ cm/s | 21.1 nM | 181 nM |
| COc1cc(CCC(=O)/C=C/c2ccc(CNc3c4c(nc5cc(Cl)ccc35)CC3CC(C)=CC4C3)cc2)ccc1O (stereo not given) | 50 mgequiv/g | 51% | 70.6% | 10.5 | 8.8 |  |  | 6.5 ×10⁻⁶ cm/s | 18.3 nM | 742 nM |
